According to the RNAGym collection of RNA variant scans (doi:10.1126/science.aae0568):
Variants at the floor of the assay were thinned out.

B1: tRNA (parent)
chain: GUUCCGUUGGCGUAAUGGUAACGCGUCUCCCUCCUAAGGAGAAGACUGCGGGUUCGAGUCCCGUACGGAACG

Variants of: B1
Test: yeast fitness relative to wild type (ratio to wild type); higher = fitter; tRNA-Arg(CCU), competitive growth, 37 C, YPD
In short: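 Start and end populations of a pooled competition were compared by 100-nucleotide paired-end sequencing of gene amplicons. The Saccharomyces cerevisiae strains carried tRNA-Arg(CCU) gene variants at the native genomic locus, synthesised with a 3% per-site mutation rate at 69 sites, and competed in YPD at 37°C for 24 hours in six parallel replicates. Darwinian fitness relative to wild type was based on the change in genotype frequencies. Genotypes required ≥ 100 starting reads, and estimates < 0.5 were set to 0.5.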

Variant | yeast fitness
G12C A69G | 0.82
G12C A14U C61G U64C | ≤ 0.5
G12C A14G A15C G41A A42C G50C A70G | ≤ 0.5
G12A G25A G56A | 0.599
G12C C61A A65U | ≤ 0.5
G12A U28A C55G | ≤ 0.5
G12A U19A C29G A43U C55U | ≤ 0.5
G12A G50C U64C | 0.692
G12C C61U C66G | ≤ 0.5
G12C A42G U47C | 0.634
G12C A14C C24U A45U G58A A65G | ≤ 0.5
G12A G39C C66U | 0.572
G12C G17C C22A G58A | ≤ 0.5
G12C A20U C31A A65G | ≤ 0.5
G12C G48A A69U | 0.836
G12C C27A A37G C49U G63A | ≤ 0.5
G12C C34A G44C | ≤ 0.5
G12A U47C A57C | 0.579
G12A U19C U28C C55G | ≤ 0.5
G12C C24G C27U A43U A69U | 0.625
G12C C27A | 0.814
G12C A14C A15G A37C A57U | 0.682
G12C C29A A45U C62U | ≤ 0.5
G12C C31U U59A | 0.6

Variant | yeast fitness
G12A G67A | 0.857
G12C A20C C31G G51C | ≤ 0.5
G12C C30G A37U G41A | ≤ 0.5
G12C A65U A70U | 0.606
G12A U16C C27A | ≤ 0.5
G12C A37U G44C | 0.538
G12A U47C A69U | 0.757
G12A G50A | 1.01
G12C C27U C62G | ≤ 0.5
G12C A45G A65G | 0.548
G12A U32C U35A G58A G68A | ≤ 0.5
G12C G41A A65C | ≤ 0.5
G12A U19G U35C A40U A42G | ≤ 0.5
G12C C22U C27A C49U | ≤ 0.5
G12C C60G | 0.641
G12C C60U | 0.726
G12A G44C G67A | 0.513
G12C A20U A36G C46A U54A G67C | ≤ 0.5
G12C G67A A69C | ≤ 0.5
G12C G67A A69G | 0.534
G12C C29U A36U | ≤ 0.5
G12A G50C G68C | 0.522
G12C U16A G23C C29A C60A | ≤ 0.5
G12A U35C A37C C62U A65C | ≤ 0.5

Variant | yeast fitness
G12A G41C C60G A70U | ≤ 0.5
G12C A40G A70G | 0.567
G12A G25A G67A | 0.625
G12C A20C C30U C31G | ≤ 0.5
G12A U47G U53A | ≤ 0.5
G12C G56C G58C | ≤ 0.5
G12A U35A | 0.706
G12C C24U C30U C60A | ≤ 0.5
G12C U16A C27G A36G C46U C61U G68A | ≤ 0.5
G12C G58A A65U | 0.72
G12C C30U A36C A40U | ≤ 0.5
G12C C24U G48C A69C | ≤ 0.5
G12C G25A A43C | 0.639
G12C A15U C49U | ≤ 0.5
G12A U32C A42C G44C A69C | ≤ 0.5
G12C U13G A15C A36U | ≤ 0.5
G12C G50A U54A | ≤ 0.5
G12C G17C C22A U32A C34A A65C | ≤ 0.5
G12C U16A C24G G58C | 0.567
G12C G17A C49U U59C | ≤ 0.5
G12C G23C C49G A57U A65C | ≤ 0.5
G12A U16A A40G A57C C60A C62U | 0.69
G12A G44C C49G | 0.799
G12A U26A A70U | 0.523

Variant | yeast fitness
G12A G52A U59C | ≤ 0.5
G12A G48C G67C | ≤ 0.5
G12C C30U | 0.694
G12C C30A | 0.786
G12C C30G | 0.666
G12C C22U | 0.955
G12C C22G | 1.03
G12A U28G C33G A69U | ≤ 0.5
G12C G18C G41A A43G G48A | ≤ 0.5
G12A U19A G52C | ≤ 0.5
G12C U16A U26A G67U | ≤ 0.5
G12C G48C | 0.787
G12C G48A | 1.01
G12C A20U C33U A37U A57U | ≤ 0.5
G12A U19A A20U A36U | ≤ 0.5
G12A G23C C30G A37U C62U A65U | ≤ 0.5
G12C A45U | 0.978
G12C A45G | 0.684
G12C G44A | 0.879
G12C C22G C29A A43G | ≤ 0.5
G12C C33G A37G A40C C49G | ≤ 0.5
G12A G38A | 0.728
G12A U13A A14G G38C | ≤ 0.5
G12A G58U A70G | 0.538

Variant | yeast fitness
G12C G68C | 0.823
G12C A42G | 0.902
G12A G58A | 0.924
G12C C33G A37G A40C C49G G67C | 0.539
G12C G17A U28A C49A | ≤ 0.5
G12C A45G U47C | 0.502
G12C A20U C30U A65G A69C | ≤ 0.5
G12C G51C U59G | ≤ 0.5
G12A G44A C66U | 0.697
G12A G23C G25A U59A G63A | ≤ 0.5
G12C C33G G44C C49U | 0.539
G12C C61A C62A | ≤ 0.5
G12C G52A | 0.745
G12C G52C | 0.563
G12C A14C U26C A40U G41A A42C | ≤ 0.5
G12C C61G C62U | 0.605
G12A U19C G23A U32C A43C | ≤ 0.5
G12C C46U G51C U64A | ≤ 0.5
G12C C24A C55U | ≤ 0.5
G12A G38A G56C C62A A65C | ≤ 0.5
G12C C24G C30A A43C C60U C62A | ≤ 0.5
G12C A37G G38A U47A | ≤ 0.5
G12C G41C A57G | 0.562
G12C A20U G25A U59A | ≤ 0.5

Variant | yeast fitness
G12A U32A C46A C66U | ≤ 0.5
G12A G44C | 0.727
G12A G44A | 0.935
G12A U28C A40C G48A | 0.61
G12A U28A U54C G63A A70G | ≤ 0.5
G12C C31G G51A C55G G68C | 0.627
G12C G18C C66U | 0.528
G12C U13A G50A | ≤ 0.5
G12A U16A A45U | 0.629
G12C A15C A20U G41A | ≤ 0.5
G12C A37U G38A C55G | ≤ 0.5
G12A U32G C33U C55G A70G | ≤ 0.5
G12C A45U G58C A65U A70U | ≤ 0.5
G12C A42G U54G | ≤ 0.5
G12C C24G A37C | ≤ 0.5
G12A U54G A65U G67A | ≤ 0.5
G12C A14G A15C G52C | ≤ 0.5
G12C | 0.98
G12C G25C G39C | ≤ 0.5
G12C C31U | 0.876
G12C C31G | 0.818
G12C C31A | 0.774
G12C C24U A43C | ≤ 0.5
G12A G48C G68C A70U | ≤ 0.5

Variant | yeast fitness
G12A U19A C24U | 0.73
G12C A14C | 0.731
G12C A21C U26C U28C C46G C55U | ≤ 0.5
G12C C27U G39A | ≤ 0.5
G12C C24G C49G | ≤ 0.5
G12C A15C A20U U53A U59G | ≤ 0.5
G12C C27A C31G G52C | ≤ 0.5
G12C U13G C33U C55U G56A | ≤ 0.5
G12C C22U U54C A65U | 0.531
G12C A20U C22G G50A C61A | 0.567
G12C C31G C33G U35C | 0.515
G12C A14G G18A C33G | ≤ 0.5
G12C G18A | 0.823
G12C U16C | 0.771
G12A G50A C60A | ≤ 0.5
G12C C22U C60U G68C | ≤ 0.5
G12C A15G C24U A43G | 0.522
G12C G63A | 0.81
G12C A20U A36G C46A U54A A70U | ≤ 0.5
G12C C24U A42U C46A C55U C61G A69C | ≤ 0.5
G12C A43G G51C U59C C62G A70U | ≤ 0.5
G12C C30G A45U A69U | ≤ 0.5
G12C G48C G58A | 0.804
